Positions count from the first letter of the chain named. Where two headings read alike, the source gives them in different places. Values belong to the compound of their own block, whether it stands above or below them.
Key:
ferric WT DHP B [1] = target: T1, ferric WT DHP B (Amphitrite ornata, UniProt Q9NAV7); test: H2O2-dependent oxidation of haloindoles monitored by HPLC; type: biochemical; details: for conversion (%): 5 min
T1 sequence (Q9NAV7 1-138): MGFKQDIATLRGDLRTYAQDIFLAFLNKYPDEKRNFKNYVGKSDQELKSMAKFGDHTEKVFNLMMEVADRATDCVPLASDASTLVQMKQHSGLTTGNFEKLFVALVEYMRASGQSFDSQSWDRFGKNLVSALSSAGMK
Summary of the method: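 Triplicate reactions at 25 °C in 5% MeOH/100 mM KPi, pH 7, unless pH varied. Ferric DHP B (10 μM final) was premixed with substrate (500 μM final), and reactions were started with H2O2 (500 μM). Additives: 10% v/v DMSO, 500 μM mannitol, SOD, or buffer containing 500 mM sodium formate. Reactions were quenched with excess catalase after 5 min and diluted 10-fold. C18 reverse-phase HPLC used photodiode-array detection, with conversion from standard calibration curves.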

DHP A Ferric = test: H2O2-dependent oxidation of haloindoles monitored by HPLC, isoenzyme A; type: biochemical, Amphitrite ornata; details: DHP A Ferric 10 μM; [haloindole] = [H2O2] = 500 μM; pH 7, 25 °C, 5 min
Summary of the method: (§1)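 Triplicate reactions at 25 °C, pH 7, in 5% MeOH/100 mM KPi. Enzyme (10 μM final; ferric isoenzyme A or oxyferrous DHP B) was premixed with haloindole (500 μM), and reactions were started with 500 μM H2O2. After 5 min, reactions were quenched with excess catalase and diluted 10-fold in buffer. Analysis was by C18 reverse-phase HPLC (water/TFA to MeCN gradient) with diode-array detection, quantified against standard calibration curves.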

ferric WT DHP B [2] = target: T1, ferric WT DHP B; details: cited from earlier work
ferric DHP B = target: T2, ferric DHP B (Amphitrite ornata, UniProt Q9NAV7); test: Reactivity studies of 5-Br-3-oxindole by UV-vis; type: biochemical
T2 sequence (Q9NAV7 1-138): T1 sequence (Q9NAV7 1-138)
Summary of the method: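 5-Br-3-acetoxyindole (250 μM) was incubated <1 min with or without 10 μM ferric wild-type DHP B in 5% MeOH/100 mM KPi, pH 7, in a quartz cuvette. Porcine liver esterase (45 U) started the reaction, and UV-vis spectra were taken over time, aerobically or anaerobically (argon-degassed solutions, glovebox, sealed cuvette). Indigo product was quantified at 659 nm using ε = 22 140 M–1 cm–1.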

DHP B Oxyferrous = target: T3, DHP B Oxyferrous (Amphitrite ornata, UniProt Q9NAV7); test: H2O2-dependent oxidation of haloindoles monitored by HPLC, oxyferrous enzyme; type: biochemical; details: DHP B Oxyferrous 10 μM; [haloindole] = [H2O2] = 500 μM; pH 7, 25 °C, 5 min
T3 sequence (Q9NAV7 1-138): T1 sequence (Q9NAV7 1-138)
Summary of the method: as §1

[3] = target: T4, horseradish peroxidase (HRP) (Armoracia rusticana, UniProt P00433); test: H2O2-dependent oxidation of 5-Br-indole monitored by HPLC, HRP; type: biochemical; details: HRP 10 μM; [haloindole] = [H2O2] = 500 μM; pH 7, 25 °C, 5 min; n.d. = none detected
T4 sequence (P00433 31-338 limits assumed): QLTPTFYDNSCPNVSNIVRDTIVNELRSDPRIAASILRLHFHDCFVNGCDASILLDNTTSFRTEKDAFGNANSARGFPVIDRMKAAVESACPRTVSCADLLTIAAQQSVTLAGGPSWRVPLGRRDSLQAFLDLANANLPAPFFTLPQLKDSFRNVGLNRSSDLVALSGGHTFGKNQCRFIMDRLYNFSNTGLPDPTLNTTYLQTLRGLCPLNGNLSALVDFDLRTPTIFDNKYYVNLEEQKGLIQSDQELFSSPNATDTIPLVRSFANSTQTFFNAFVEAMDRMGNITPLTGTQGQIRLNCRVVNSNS

[4] = target: horse heart myoglobin (hhMb) (Equus caballus, UniProt P68082); test: H2O2-dependent oxidation of 5-Br-indole monitored by HPLC, myoglobin; type: biochemical; details: hhMb 10 μM; [haloindole] = [H2O2] = 500 μM; pH 7, 25 °C, 5 min; n.d. = none detected
ferric WT DHP B [5] = target: T1, ferric WT DHP B; test: 5-haloindole binding studies
WT DHP B Compound ES = target: T5, WT DHP B Compound ES (Amphitrite ornata, UniProt Q9NAV7); test: Double-mixing stopped-flow UV-vis, preformed Compound ES; type: biochemical
T5 sequence (Q9NAV7 1-138): T1 sequence (Q9NAV7 1-138)
Summary of the method: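 Double-mixing rapid-scan stopped-flow UV-vis at 20 °C in 5% MeOH/100 mM KPi, pH 7. Ferric wild-type DHP B (10 μM) was mixed with 10 equiv H2O2 and aged 350 ms to accumulate Compound ES. It was then mixed with 10, 25 or 50 equiv 5-Br-indole, and 800 scans were taken over 83 s. Spectra were fitted to component time courses.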

[6] = target: T6, DHP B(Y28F/Y38F) Compound I (Amphitrite ornata, UniProt Q9NAV7, Y29F/Y39F); test: Double-mixing stopped-flow UV-vis, preformed Compound I; type: biochemical
T6 sequence (Q9NAV7 1-138 Y29F/Y39F): T1 sequence (Q9NAV7 1-138) with Y29F, Y39F

oxyferrous DHP B = target: T7, oxyferrous DHP B (Amphitrite ornata, UniProt Q9NAV7); test: Stopped-flow UV-vis with oxyferrous DHP B / Compound II; type: biochemical; details: preincubated with 2.5 equiv 5-Br-indole, 5 equiv H2O2, pH 7
T7 sequence (Q9NAV7 1-138): T1 sequence (Q9NAV7 1-138)
Summary of the method: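 Single-mixing rapid-scan stopped-flow at 20 °C in 5% MeOH/100 mM KPi, pH 7.0. Oxyferrous DHP B (10 μM) was preincubated with 2.5 equiv 5-Br-indole, then rapidly mixed with 5 equiv H2O2. 800 spectra were collected over 83 s. Spectra were fitted to component species to obtain relative concentration time courses.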

[7] = DHP B Ferric, anaerobic, [haloindole] = [H2O2] = 500 μM, pH 7, 25 °C
[8] = 10 equiv 5-Br-indole, 10 equiv H2O2, pH 7
[9] = read-out: apparent dissociation constant (Kd), 10 μM ferric WT DHP B, 100 mM KPi pH 7, 10% MeOH

horse heart myoglobin (hhMb), sequence (P68082 whole entry): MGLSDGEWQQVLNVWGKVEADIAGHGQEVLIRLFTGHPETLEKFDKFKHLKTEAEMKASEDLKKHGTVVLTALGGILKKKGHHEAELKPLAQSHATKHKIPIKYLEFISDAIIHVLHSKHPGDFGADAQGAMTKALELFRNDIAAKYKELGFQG

Structure (SMILES): Oc1ccc(Br)cc1 [4-bromophenol, reference compound]
attenuation in reactivity of 5-Br-indole (ferric WT DHP B [1]; in the presence of 500 μM 4-bromophenol): 2 fold
Kd (ferric WT DHP B [2]): ~1200 µM

Structure (SMILES): Clc1ccc2[nH]ccc2c1 [5-Cl-indole]
Kd (ferric WT DHP B [5]; [9]): 317 ± 23 µM

Structure (SMILES): Fc1ccc2[nH]ccc2c1 [5-F-indole]
changes in the optical difference spectra upon binding (ferric WT DHP B [5]; even at the highest concentrations tested (up to 100 equiv)): No significant changes

Structure (SMILES): Ic1ccc2[nH]ccc2c1 [5-I-indole]
Kd (ferric WT DHP B [5]; [9]): 62 ± 10 µM

Structure (SMILES): c1ccc2[nH]ccc2c1 [indole]
reactivity lower than 5-Br-indole (ferric WT DHP B [1]; ferric WT DHP B, pH 7): 2 fold

Results, then the compound that gave them:

conversion (%) (ferric WT DHP B [1]; [7]): 40.1 (±0.9) %
conversion (%) (DHP A Ferric): 15.7 (±0.7) %
Structure (SMILES): Brc1cccc2[nH]ccc12 [4-Br-indole]

product distribution of 5-Br-indole reaction (HPLC) (ferric WT DHP B [1]; 5-Br-indole 500 μM, DHP B 10 μM, H2O2 500 μM, pH 7, 1a determined from mass balance): ~2%
5,5′-Br2-indigo formation aerobic versus anaerobic (ferric DHP B; DHP present): ~4 fold
5,5′-Br2-indigo formed in the presence of DHP versus the absence of enzyme (ferric DHP B; aerobic, after 5 min): 45 fold
5,5′-Br2-indigo concentration formed from 5-Br-3-oxindole (ferric DHP B; anaerobic, 10 μM DHP, after 10 min): ~8 µM
Structure (SMILES): O=C1/C(=C2\Nc3ccc(Br)cc3C2=O)Nc2ccc(Br)cc21 [5,5′-Br2-indigo, (E)-5,5′-dibromo-[2,2′-biindolinylidene]-3,3′-dione]

conversion (%) (ferric WT DHP B [1]; DHP B Ferric + 500 μM 4-BP, pH 7, 25 °C): 23.2 (±5.1) %
conversion (%) (ferric WT DHP B [1]; DHP B Ferric + 500 μM mannitol, pH 7, 25 °C): 46.2 (±1.6) %
conversion (%) (ferric WT DHP B [1]; DHP B Ferric + 500 mM formate, pH 7, 25 °C): 45.8 (±1.1) %
conversion (%) (ferric WT DHP B [1]; DHP B Ferric + 10% DMSO, pH 7, 25 °C): 45.0 (±4.4) %
conversion (%) (ferric WT DHP B [1]; DHP B Ferric + SOD ∼2 U/μL, pH 7, 25 °C): 46.1 (±0.7) %
conversion (%) (ferric WT DHP B [1]; [7]): 53.3 (±0.3) %
conversion (%) (ferric WT DHP B [1]; DHP B Ferric, pH 5, 25 °C): 63.4 (±0.1) %
conversion (%) (ferric WT DHP B [1]; DHP B Ferric, pH 6, 25 °C): 54.7 (±1.9) %
conversion (%) (ferric WT DHP B [1]; DHP B Ferric, pH 8, 25 °C): 34.4 (±2.4) %
conversion (%) (DHP B Oxyferrous): 44.9 (±4.8) %
conversion (%) (DHP A Ferric): 20.3 (±1.7) %
conversion (%) [3]: no reactivity
conversion (%) [4]: no reactivity
Kd (ferric WT DHP B [5]): 150 ± 10 µM
kobs, formation of mixture of oxyferrous and ferric DHP B at longer observation times (WT DHP B Compound ES; [8]): (1.39 ± 0.08) × 10^–2 s^–1
kobs, reduction of preformed Compound ES to ferric DHP B (WT DHP B Compound ES; [8]): (2.54 ± 0.05) × 10^5 M^–1 s^–1
time for reduction of Compound ES (within mixing time) (WT DHP B Compound ES; ≥25 equiv 5-Br-indole): < 2.5 ms
time to conversion to oxyferrous DHP B(Y28F/Y38F) ([6]; 10 equiv 5-Br-indole): 697 s
time to conversion to oxyferrous DHP B(Y28F/Y38F) ([6]; 50 equiv 5-Br-indole): 120 s
kobs, conversion of oxyferrous DHP B to Compound II (oxyferrous DHP B): (3.30 ± 0.01) × 10^–2 s^–1
Structure (SMILES): Brc1ccc2[nH]ccc2c1 [5-Br-indole]

— PMC4063182 (Journal of the American Chemical Society, 2014)
